Laboratory results: the EternaBench riboswitch data

Tested on: MS2 coat protein
Assay: apparent Kd, MS2 coat protein; higher = weaker binding; RNA-MaP array; FMN 200 µM where present
Outline: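 Designs were transcribed by stalled E. coli RNA polymerase on Illumina sequencing-chip clusters. They were titrated with SNAP-549-labelled MS2 coat protein from 0.7 or 1.5 nM, doubling to 3 µM, in 100 mM Tris-HCl pH 7.5, 80 mM KCl, 4 mM MgCl2, BSA, DTT, yeast tRNA and Tween-20, without and then with constant ligand. The apparent Kd is the median of filtered per-cluster fits after normalisation of green signal to red-channel RNA signal and control-cluster median Fmax.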

[1] = designed as: OFF switch for flavin mononucleotide, no ligand
[2] = ligand present: flavin mononucleotide, designed as: OFF switch for flavin mononucleotide
[3] = designed as: ON switch for flavin mononucleotide, no ligand
[4] = ligand present: flavin mononucleotide, designed as: ON switch for flavin mononucleotide

CCUCCUGCAAAGGAUAUCGCGCGGUGACGCUGUCGAGAAGGUUGUACAUGAGGAUCACCCAUGUGGUAUAAGAU
apparent Kd [1]: 202 nM
apparent Kd [2]: 472 nM

UUUUUAUUUAUAGGAUAUGGAAACAUGAGGAUCACCCAUGUAUGAUAAGAUAAAUUAUGAUAUGGCCAGAAGGAUAUUAUUUUU
apparent Kd [3]: 31 nM
apparent Kd [4]: 34.8 nM

CUAUUUUGUGCCUCAUGUACAUGAGGAUCACCCAUGUUAACUUAGGAUAUAUUUAUAUUGUUAGAGUAGAAGGAAGUACAAUUU
apparent Kd [1]: 30.2 nM
apparent Kd [2]: 27.1 nM

AAAAAAAAAAGUCAGGAUAUGCAGGGCGGGACAUGAGGAUCACCCAUGUGGCGGAAAAAAAAAAAGCAGAAGGGACGAAUAAAAAA
apparent Kd [3]: 53.2 nM
apparent Kd [4]: 27.4 nM

UUACUCAUGUAAGGAUAUGCAGCCGUUUCGGCUGCAGAAGGUACUAUAAUACAUGAGGAUCACCCAUGUCUUUUGAAUUUAGAC
apparent Kd [3]: 91.4 nM
apparent Kd [4]: 33.3 nM

AUGCUUCACACAGGAUAUACAUGAGGAUCACCCAUGUGUCCACCGUAGCUGACACGAGCUACGCGGUAGAAGGGUGUGAAGCAU
apparent Kd [1]: 18 nM
apparent Kd [2]: 33.3 nM

GUCUGAUUGUAGAAGGUACUUAAUACUCAUGUAACAUGAGGAUCACCCAUGUAUCAACAAUAUUGUAAGGAUAUACAAAUCUCA
apparent Kd [4]: 222 nM

UCAUCAGCGGGCGGAUCGGUUGGACAUGAGGAUCACCCAUGUAGAAGGACCGGUGGAUUCCGGCGGUAGGAUAUACAUUUGGUG
apparent Kd [1]: 12.9 nM
apparent Kd [2]: 27.4 nM

GUUUCACAUGAGGAUCACCCAUGUGAGGAUAUGGACUUAUUGGCAAUAGUCGAUGGGUUCAGAAGGCGCGUGAU
apparent Kd [1]: 67.9 nM
apparent Kd [2]: 71.2 nM

GUAGCAUACCGAGGAUAUUCAUAUUACAUGAGGAUCACCCAUGUUAUAGGUCGAUUACGACCUUGGGAGAAGGCGGAAUGCUAC
apparent Kd [3]: 30.9 nM
apparent Kd [4]: 13.2 nM

CACUCACAUGAGGAUCACCCAUGUCCUAGCAGGUCAGGAUAUAGCUCGGAUGCGUUGAGGCUAGAAGGGACAGGUU
apparent Kd [3]: 116 nM
apparent Kd [4]: 68.5 nM

UAAAAUCAUGUAGGAUAUGCGUGGCGAAGCUAUGCAGAAGGACAUGAGGAUCACCCAUGUCUUACCUAGCGUACUAGGUUAAAG
apparent Kd [1]: 19.7 nM
apparent Kd [2]: 107 nM

UUACUAUCACAGAAGGGUGGAUAGUAUAUAGACGCAGGAUAUGUGACAUGAGGAUCACCCAUGUUUCACCGGCAUGAGGAUCAA
apparent Kd [1]: 11.4 nM
apparent Kd [2]: 15.3 nM

ACAUACAUUCGAGGAUAUCGGUGAACAAAUUAACGAGAAGGCGAAAUACUUUUUAAUCUUAUAAACAUGAGGAUCACCCAUGUA
apparent Kd [3]: 19.9 nM
apparent Kd [4]: 20.7 nM

AUGCCUUAUGUAGGAUAUGCAUAGCGUUGCUAUGCAGAAGGACAUGAGGAUCACCCAUGUAUGUUAUCAUUACAUAUCUGGCAU
apparent Kd [1]: 27.6 nM
apparent Kd [2]: 271 nM

AAAUGCCUGUCGAUGCUCGACAUGAGGAUCACCCAUGUACAGCAGGAUAUGCGGAACUAACUCGUGCAGAAGGGCUGUACCUAA
apparent Kd [1]: 102 nM
apparent Kd [2]: 144 nM

CCUCUACAUGAGGAUCACCCAUGUGAGGAUAUGCGAGGCACGCCCGAUGGGCGCGCCGGUAGAAGGCAUGUGGU
apparent Kd [1]: 23.6 nM
apparent Kd [2]: 49.4 nM

UUUUAACAUGAGGAUCACCCAUGUGAGGAUAUCGAAAUUUAUAUUAAUAUUAUUAAAACGAGAAGGCACAUUUU
apparent Kd [1]: 63.1 nM
apparent Kd [2]: 82.8 nM

CCGUUGGGCUAGAAGGCUCCGGGAGGGCCGCGGAGAGGAUAUAGCACAUGAGGAUCACCCAUGUGGUAUGACCUUAUGUAAUCA
apparent Kd [1]: 37.4 nM
apparent Kd [2]: 82.7 nM

GUACAACAUGAGGAUCACCCAUGUAUAUAUAUACGAGGAUAUGCAUGUACGAAAGUAUAUGCAGAAGGCGUUGUAC
apparent Kd [3]: 127 nM
apparent Kd [4]: 30.2 nM

GGUUGGCGAGGAUAUACAUGAGGAUCACCCAUGUGAGAGAUACUAGUGAGGUCGAUUGGUAGAAGGCGCUGACA
apparent Kd [1]: 108 nM
apparent Kd [2]: 58.6 nM

CUUUCGUGAGGAUAUGUGGCUUAAAUCGUGAGAUCGAGGCUACAGAAGGCACAUGAGGAUCACCCAUGUUCCUC
apparent Kd [1]: 36 nM
apparent Kd [2]: 569 nM

AGUAACAGAGGAUAUACUAUUUUAUGUAUUUAUUAUUUUGAACAUGAGGAUCACCCAUGUAGAAGGCUGAAUAA
apparent Kd [1]: 27.1 nM
apparent Kd [2]: 22 nM

GUUGUGUAUGUAGGAUAUGCGAAGCAAAGCUUCGCAGAAGGACAUGAGGAUCACCCAUGUAUUGCAGCCUGCAAUCAGGCUGCU
apparent Kd [1]: 41.6 nM
apparent Kd [2]: 175 nM

GUGCCUUGGGAGAAGGCAGCAUGCAAAGCAUUCUGAGGAUAUUCAUACCGGAAACGGACAUGAGGAUCACCCAUGUGGCACAAA
apparent Kd [3]: 1470 nM
apparent Kd [4]: 72.1 nM

GAUCCACAUGAGGAUCACCCAUGUGAGGAUAUGAUACUAUGUACUUCGGUACAUAGUAUCAGAAGGCACAUUGA
apparent Kd [1]: 114 nM
apparent Kd [2]: 65.9 nM

ACAGAGUGAAGACAGGAUAUUCGCGAUGGCACAUGAGGAUCACCCAUGUUUUGAGCACAUAAACAGAAGAAGGGUUAAAACUCAG
apparent Kd [3]: 132 nM
apparent Kd [4]: 13.8 nM

UUAGCAUACCGAGGAUAUUCAUAUAAUAAAUAAACAUGAGGAUCACCCAUGUGGCGAAAGCCUAGGGAGAAGGCGGAAUGCUAC
apparent Kd [3]: 206 nM
apparent Kd [4]: 26.5 nM
